Series [1] is described as follows: Volume of distribution at steady state in cynomolgus monkey at 1 mg/kg, iv. In kind it is ADME, organism-based, Macaca fascicularis. The settings on record: in vivo, read-out: Vdss. In outline: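 Single intravenous dose: mouse and rat 2 mg/kg, dog and cynomolgus 1 mg/kg. Steady-state volume of distribution was derived from the IV arm. Values are means from three or more animals.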

The test system of series [2] is Mus musculus. Kind of series: Protection against imiquimod-induced C57BL/6 mouse model of psoriasis assessed as reduction in IL-17F mRNA levels at 5 mg/kg, po BID for 7 days by RT-PCR analysis relative to control. In kind it is functional. Also noted: scale not given: the % may be the effect or the level left. Particulars: time 7 day.
Series [3] is described as follows: Cmax in cynomolgus monkey at 2 mg/kg, po. Also noted: route oral, dose 2 mg/kg. In kind it is ADME, organism-based, Macaca fascicularis. Particulars: in vivo. The gist of the method:
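Single-dose PK, IV and PO. Doses: mouse and rat 2 mg/kg IV / 4 mg/kg PO; dog and cyno 1 mg/kg IV, with 1 or 2 mg/kg PO.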

SMILES strings stand for the structures.

What is called Cmax is the peak of the concentration-time curve. As to `CC(C)(O)C(=O)N[C@@H]1CC[C@@]2(S(=O)(=O)c3ccc(F)cc3)c3ccc(C(F)(C(F)(F)F)C(F)(F)F)cc3CC[C@@H]12`, the Vd in series [1] is 2.7 L/kg. Also, the Activity in series [2] is on record as 79.2%. The molecule also gave a Cmax in series [3] of 1100 nM.

The record behind these values is ChEMBL document CHEMBL4819034, “Tricyclic-Carbocyclic RORγt Inverse Agonists-Discovery of BMS-986313” (J Med Chem, 2021).
